# Screening results as filed in PubChem.
# Rows were chosen to be rich in hits. Some 2.9% of all compounds tested hit in one or more screens of this group.
# PRMT1 inh: PRMT1 methyltransferase inhibitors, primary screen, biochemical, fluorescence polarization | 1.3% of 370,000 active | AID 652257, 2013 | recombinant PRMT1, activity-based probe fluorescence polarization | Protein arginine N-methyltransferase 1 (Homo sapiens), Q99873 | inhibition, % at 2.79 µM;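 active = inhibition above about 21% made by adding two undisclosed values, limit read from the data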
# TCR-CD3 inh: inhibitors of human TCR-CD3 interaction, primary screen, biochemical, fluorescence, TAMRA-labeled TCR probe. inhibition, % at 9.4 µM. 0.37% of 360,000 active; in the data active = inhibition above about 19%;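 also: recombinant mutant TCR 2C K166C tagged with TAMRA read by polarization; 0% = receptor in buffer alone and 100% = receptor with positive control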
# ATG4B inhibitor: ATG4B protease inhibitors, primary screen, biochemical, fluorescence, uHTS; AID 504462, 2011; 0.51% of 340,000 active; ATG4B cleavage of LC3-PLA2, NBD-HPC fluorescence, 1 h; inhibition, % at 8.33 µM; in the data active = inhibition above about 40%
# mABHD4 FP: ABHD4 inhibitors, primary screen, biochemical, fluorescence polarization, mouse; (Lyso)-N-acylphosphatidylethanolamine lipase (Mus musculus), Q8VD66; purified mABHD4, FP-Rh probe fluorescence polarization; inhibition, % at 8.92 µM; 0.54% of 370,000 active;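 active = inhibition exceeding the mean over every tested compound plus 3 SD, cut at about 30% in these data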;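 also: 0% = plate median of compound wells and 100% = S159A mutant with DMSO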
# Target sequence (Q8VD66 whole entry, looked up): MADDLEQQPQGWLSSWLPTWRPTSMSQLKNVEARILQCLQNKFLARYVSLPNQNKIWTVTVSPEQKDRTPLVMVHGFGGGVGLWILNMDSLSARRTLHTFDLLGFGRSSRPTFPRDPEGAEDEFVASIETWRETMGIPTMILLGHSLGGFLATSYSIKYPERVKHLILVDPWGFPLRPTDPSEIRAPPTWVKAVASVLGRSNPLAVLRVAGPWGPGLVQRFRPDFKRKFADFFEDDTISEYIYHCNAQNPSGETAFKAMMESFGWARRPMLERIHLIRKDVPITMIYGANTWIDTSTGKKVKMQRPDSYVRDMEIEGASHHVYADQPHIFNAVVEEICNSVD
#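 assay system = mABHD4 protein | compound dosing = single nominal dose of 8.92 µM, 0.89% DMSO final | read-out basis = percent inhibition of probe binding, normalized to plate controls | schedule = Enzyme–compound pre-incubation 45 min, then probe 60 min, both 25 °C | detection = fluorescence polarization, excitation 525 nm, emission 598 nm, BODIPY TMR filters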
# SIAE inh: human SIAE inhibitors, primary screen, biochemical, fluorescence polarization, FP-Rh probe, 1536-well HTS | inhibition, % at 9.66 µM | 0.69% of 370,000 active | SIAE FP-Rh probe binding;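 active = inhibition above a cutoff: mean of compounds within the control limits plus 3 SD of those, cut at about 17% in these data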;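 also: 0% = plate median of compound wells and 100% = probe without SIAE protein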
# HTRA1 inhibitor: HTRA1 serine protease inhibitors, primary screen, biochemical, fluorescence polarization, HTS; Q92743; recombinant HTRA1, FP-rhodamine activity-based probe; inhibition, % at 5.96 µM; 0.5% of 340,000 active; AID 504803, 2011; in the data active = inhibition above about 36%;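 also: 0% = enzyme with DMSO and 100% = wells lacking enzyme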
# * marks the source's active call; other numbers are inactive results; nt = not tested or not shown.
SMILES,PRMT1 inh,TCR-CD3 inh,ATG4B inhibitor,mABHD4 FP,SIAE inh,HTRA1 inhibitor
COc1cc(NC(=S)N2CCCC(CO)C2)cc(OC)c1 (centres undefined),21.1*,-1.2,-2.7,-8.6,-4.8,7.8
CCOC(=O)N(CC)OC(=O)Nc1ccc(Cl)cc1,6.2,-3.0,1.1,-2.1,2.7,-3.8
CCCN1CCS(=O)(=O)N(Cc2cn(Cc3ccccc3)nn2)C(C(=O)OC)C1 (centres undefined),0.1,nt,nt,3.7,2.3,nt
CCC1CCc2c(sc(NC(=O)c3cnccn3)c2C(N)=O)C1 (centres undefined),24.3*,-6.6,-3.1,7.1,3.1,2.0
CCCCCCCCN1CN2Cc3cc(OC)ccc3C2CS1(=O)=O (centres undefined),-1.4,nt,nt,-8.4,-6.0,nt
S=c1[nH]nc(-c2ccc3ccccc3n2)n1-c1ccc2ncccc2c1,21.4*,-1.4,-10.7,11.7,-4.2,2.4
CCN1CC=C2C(C#N)=C(N)C(C#N)(C#N)C(c3cc(Cl)ccc3Cl)C2C1 (centres undefined),24.7*,6.3,-2.3,22.9,7.2,17.1
Cn1c(-c2ccc([N+](=O)[O-])cc2)nc2ccccc21,-3.8,-6.6,5.8,-4.5,-4.1,2.2
CCOc1ccc(CCNC(=O)c2cc3sccc3n2CC)cc1OC,-0.6,nt,nt,-3.1,1.2,nt
N#C/C(C(=O)Nc1ccc(Cl)cc1)=C(/S)Nc1ccccc1,90.5*,-0.9,28.4,19.6,5.7,-37.1
NC(=O)c1c(NC(NC(=O)c2ccco2)C(=O)c2ccc(Cl)cc2)sc2c1CCCC2 (centres undefined),24.3*,3.0,-19.4,7.3,9.7,9.0
CC(OC(=O)Cc1ccccc1[N+](=O)[O-])C(=O)NC(=O)NC1CCCCC1 (centres undefined),-0.9,3.1,5.9,-2.1,-0.1,57.5*
O=C(CSc1nnc(Cc2ccccc2)n1Cc1ccco1)NC1CCCC1,22.2*,-5.0,-7.5,-26.9,-14.6,-4.4
COP(=O)(O)C[C@@H]1CCc2cc(C)cc([C@H](CC(C)C)NC(=O)OCc3ccccc3)c2O1,5.9,nt,nt,-3.5,2.2,nt
CCc1ccc(C=NN2CCN(Cc3ccc(C)cc3C)CC2)cc1,-5.6,nt,nt,-2.7,2.8,nt
O=C1Nc2c(Cl)cc(Cl)cc2C12Nc1ccccc1S2 (centres undefined),22.7*,5.0,nt,10.8,11.5,nt
CC(C)(C)c1csc(NC(=O)c2ccccc2O)n1,-2.9,4.0,15.4,-3.9,5.4,-3.2
COc1ccccc1/C=C/C=N/n1c(-c2ccc(C)cc2)n[nH]c1=S,22.3*,-8.0,21.6,-13.3,-2.9,-19.3
O=C(CCc1ccccc1)NNC(=O)c1ccccc1C(=O)O,-1.2,8.3,1.2,7.2,-2.4,7.7
O=C(CSc1nc2ccccc2c(=O)n1-c1ccccc1)c1cccc([N+](=O)[O-])c1,1.5,0.1,-2.8,-1.0,12.9,0.9
COc1cccc(N2CCN(C(=O)COc3cc(=O)n(C)c4ccccc34)CC2)c1,0.5,nt,nt,-5.8,-3.9,nt
O=C(NC1CCCCCC1)c1ccc(Br)o1,3.4,-4.0,-1.4,1.6,6.5,3.9
Cc1ccccc1C1CC(=O)Oc2cc(O)ccc21 (centres undefined),nt,nt,-15.0,nt,nt,52.8*
Cc1ccc2occ(/C=N/NC(=O)[C@@H](N)Cc3ccccc3)c(=O)c2c1,-6.6,0.3,9.7,-0.1,-1.1,-1.5
CC(C)(C)n1nnnc1CN(Cc1ccco1)Cc1cc2cc3c(cc2[nH]c1=O)OCO3,23.6*,0.3,1.9,8.3,1.0,-5.7
SMILES,PRMT1 inh,TCR-CD3 inh,ATG4B inhibitor,mABHD4 FP,SIAE inh,HTRA1 inhibitor
C=CCN(CC#CCN(C)C(=O)c1cccn1C(=O)OC(C)(C)C)Cc1ccc(OC)cc1OC,2.7,nt,nt,-2.6,-5.5,nt
CC(Sc1nnc(NC2CC2)s1)C(=O)Nc1ccc(N2CCOCC2)cc1 (centres undefined),-0.5,-5.5,0.4,-1.7,-7.5,-3.7
COc1ccccc1C(=O)Nc1ccc(S(=O)(=O)Nc2cc(C)on2)cc1,-4.2,1.7,-4.0,0.5,26.9*,-0.1
Cc1ccc(N2C(=O)c3ccccc3C2C(=O)c2ccc(O)cc2O)cc1 (centres undefined),24.1*,7.2,-0.1,-1.7,3.5,-32.5
COc1ccccc1N1C(=O)C=C(Sc2nc(C)cc(C)n2)C1=O,24.2*,-11.4,-14.3,-8.7,-5.0,nt
Cc1cc(-c2cc(-c3ccc(Cl)cc3)nc(N)c2C#N)co1,38.9*,6.4,8.8,10.5,4.1,14.5
O=C(CSc1nnc(-c2ccccn2)n1-c1ccccc1)Nc1ccc(OCc2ccccc2)cc1,6.1,nt,nt,-7.5,-1.3,nt
O=C(C1CCC1)N1CCc2cc(S(=O)(=O)N3CCCC3)ccc21,2.2,nt,nt,4.2,-3.3,nt
N=c1c(C(=O)NC2CCCCC2)cc2c(=O)n3ccccc3nc2n1CCc1ccccc1,-0.5,2.9,2.7,0.0,92.5*,0.8
Cc1ccccc1CN1CCCCC(NC(=O)c2cc(-c3ccccc3)no2)C1=O (centres undefined),4.2,nt,nt,-5.4,-6.8,nt
N#Cc1c(-c2cccs2)nc(SCc2ccc(Cl)cc2)[nH]c1=O,9.9,-6.9,48.7*,-120.7,-39.0,-143.1
CC1C/C(=C/c2cccs2)C(=O)/C(=C/c2cccs2)C1 (centres undefined),22.3*,-6.4,24.4,5.6,-5.0,-15.2
CCCCN(C)c1nc(-c2ccco2)c2c(c1C#N)CC(C)(C)OC2,21.4*,-4.0,5.4,5.6,7.8,-10.2
COc1cc(CNn2c(C)n[nH]c2=S)cc(Cl)c1OCc1ccccc1,24.4*,-0.1,2.0,-7.6,0.5,-8.7
Cc1ccc(OCc2nnc(SCC(=O)Nc3ccc4c(c3)OCO4)n2Cc2ccco2)cc1,-0.6,nt,nt,-0.4,0.4,nt
Cn1c(N)c(C(=O)COC(=O)c2cc(-c3ccco3)nc3ccccc23)c(=O)n(C)c1=O,22.3*,17.7,10.7,-4.8,4.4,24.5
O=C(O)c1ccnc(SCC(=O)c2ccccc2)c1,22.9*,-3.7,-0.3,-2.2,-4.6,4.1
Nc1c(N2CCCC2)cc(Cl)c2nonc12,nt,nt,37.3,nt,nt,36.9*
Nc1nonc1-n1nnc(C(=O)N/N=C/c2cccnc2)c1CSC1=NCCS1,47.4*,2.1,-5.4,6.2,-0.6,-1.2
O=C(CCc1ccccc1-c1ccccc1CCNC(=O)c1cccc(F)c1)NCc1ccccc1,-1.5,nt,nt,0.6,1.4,nt
